Source: PubChem (several laboratories)
KCC2 mod: modulates chloride dependent transport by human KCC2; KCC2 cells, thallium flux FluoZin-2 fluorescence; B-score of Tl+ flux slope (higher = more flux/activation; lower = inhibition) at 10 µM; 190,000 compounds, 2.2% hits; AID 1456;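 active means thallium flux slope and its plate-corrected score both differing from the plate sample mean at a set confidence after two filtering rounds, in either direction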;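 further: slope of fluorescence scaled to starting intensity during 10 to 20 s after thallium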
V-ATPase pHluor: yeast V-ATPase proton transport regulation by pHLuorin | 350,000 compounds, 0.37% hits | response, % at 10 µM | S. cerevisiae, pHLuorin cytosolic pH fluorescence | AID 504577; in the data active means response mostly above about 7.3%, no sharp cut-off; inactive means mostly below about 5.4%; further: actives read high
Dynein cargo inh: dynein cargo transport inhibition; 3617.4 mouse cells, GR-EGFP nuclear translocation imaging; test concentration mostly 20 µM; stimulated with dexamethasone, 1 µM; hits give low values; z-score, hits read low; 220,000 compounds, 0.47% hits;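 active means plate z-score of nuclear minus cytoplasmic receptor signal below a set negative limit, without overly bright fluorescence or cell loss, cut at about -3.5 in these data, passing the limit was not always enough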;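 further: z-score of nuclear minus cytoplasmic ring GR-EGFP intensity difference per well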
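Medium: Induction medium lacking tetracycline, stripped serum | Probe or stimulus: 1.0 µM final dexamethasone stimulus | Schedule: 48 h induction, then 1 h compound, then 30 min agonist, 37 °C | Signal: Automated 10x imaging of fixed Hoechst-stained cells | Evaluation: Per-cell GR-EGFP intensity, nucleus versus surrounding cytoplasmic ring, well-averaged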
pCIP destab: lowers stability of the mouse p/CIP coactivator protein | Q05BA5 | F442A p/CIP-EGFP cells, EGFP fluorescence, 16 h | decrease of EGFP signal, % at 10 µM | 290,000 compounds, 0.01% hits | AID 1984;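 active means EGFP signal decrease of at least 30% at 10 µM or well 3 SD below plate mean, unless failing retest; inactive means the rest, including hits failing retest or dose response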
Target sequence (Q05BA5 1-1403): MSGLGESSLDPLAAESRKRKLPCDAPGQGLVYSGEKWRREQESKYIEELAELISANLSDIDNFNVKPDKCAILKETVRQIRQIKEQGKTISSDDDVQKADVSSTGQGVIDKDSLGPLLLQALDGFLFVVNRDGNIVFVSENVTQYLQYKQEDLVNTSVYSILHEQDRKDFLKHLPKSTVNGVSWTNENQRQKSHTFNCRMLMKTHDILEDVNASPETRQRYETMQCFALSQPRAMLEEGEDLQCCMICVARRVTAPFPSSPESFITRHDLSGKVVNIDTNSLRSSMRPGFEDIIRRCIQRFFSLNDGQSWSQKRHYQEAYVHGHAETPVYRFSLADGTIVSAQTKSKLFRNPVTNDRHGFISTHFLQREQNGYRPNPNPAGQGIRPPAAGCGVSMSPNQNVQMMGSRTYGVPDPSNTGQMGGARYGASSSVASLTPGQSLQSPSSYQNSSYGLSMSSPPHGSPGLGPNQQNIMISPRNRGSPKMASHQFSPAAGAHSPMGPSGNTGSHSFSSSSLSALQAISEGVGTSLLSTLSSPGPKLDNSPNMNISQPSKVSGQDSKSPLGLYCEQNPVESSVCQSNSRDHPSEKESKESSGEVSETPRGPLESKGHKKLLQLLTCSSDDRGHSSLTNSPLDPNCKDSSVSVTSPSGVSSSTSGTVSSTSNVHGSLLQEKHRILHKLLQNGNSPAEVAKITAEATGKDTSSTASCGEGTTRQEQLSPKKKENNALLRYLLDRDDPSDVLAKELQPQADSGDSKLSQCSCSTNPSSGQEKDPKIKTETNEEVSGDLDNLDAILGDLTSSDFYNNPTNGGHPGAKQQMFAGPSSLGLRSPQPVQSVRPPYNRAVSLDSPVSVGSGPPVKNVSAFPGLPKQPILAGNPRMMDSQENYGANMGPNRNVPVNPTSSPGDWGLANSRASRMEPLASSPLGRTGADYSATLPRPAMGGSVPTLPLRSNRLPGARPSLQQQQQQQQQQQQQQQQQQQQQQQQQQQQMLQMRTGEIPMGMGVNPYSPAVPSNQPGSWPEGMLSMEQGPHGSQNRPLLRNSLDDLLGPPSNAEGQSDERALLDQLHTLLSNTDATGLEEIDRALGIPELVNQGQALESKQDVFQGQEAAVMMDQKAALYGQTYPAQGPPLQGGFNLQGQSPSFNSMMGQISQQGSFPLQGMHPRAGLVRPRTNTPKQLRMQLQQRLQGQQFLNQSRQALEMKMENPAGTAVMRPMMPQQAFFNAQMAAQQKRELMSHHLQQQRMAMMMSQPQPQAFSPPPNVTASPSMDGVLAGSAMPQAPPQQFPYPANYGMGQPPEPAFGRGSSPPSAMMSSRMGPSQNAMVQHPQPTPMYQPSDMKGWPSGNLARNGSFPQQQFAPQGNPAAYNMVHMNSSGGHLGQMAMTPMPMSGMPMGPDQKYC
ABCB6 inh 2: inhibitors of human ABC transporter ABCB6; Q9NP58; 360,000 compounds, 0.19% hits; AID 602162; K562-ABCB6 porphyrin accumulation, flow cytometry, 1 h; hits give low values; fluorescence ratio to DMSO, % at 10 µM;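 active means fluorescence ratio to DMSO below 75%, the collection mean minus 3 SD; inconclusive means too few cells collected in the well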;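 further: signal is porphyrin accumulated inside mitochondria; lower ratio means ABCB6 inhibition with less porphyrin fluorescence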
Dynein inh conf: dynein cargo transport inhibition, confirmation | 3617.4 GR-EGFP nuclear translocation imaging, dexamethasone-induced | calls only at 20 µM | shares compounds with Dynein cargo inh | AID 463116 | 1,000 compounds, 69% hits;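 active means inhibition of receptor movement into the nucleus at or above a set limit in both runs, with normal cell brightness and cell count; inconclusive means limit reached in only one run, brightness and count normal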;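 further: dexamethasone at 1 µM final in well for 30 min; nuclear minus cytoplasmic GR-EGFP mean intensity difference in channel 2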
Hits are given with their value; - = inactive; ? = inconclusive; . = no result shown; + = active, no number. This is one part of a sample in which hits are shown more often than they occur.

SMILES | KCC2 mod | V-ATPase pHluor | Dynein cargo inh | pCIP destab | ABCB6 inh 2 | Dynein inh conf
COc1cccc(-c2nc(CS(=O)(=O)CC(=O)NCCCN3CCc4ccccc4C3)c(C)o2)c1 | -3.95 | - | - | - | - | .
COc1cccc(CC(NC(C)=O)C(=O)NC2CCN(c3nnnn3-c3ccccc3)CC2)c1OC (stereo not drawn) | - | - | - | - | - | .
C#CC(=O)N(c1ccc(OC)c(OC)c1)C(C(=O)NC1CCCC1)c1cccs1 (stereo not drawn) | . | - | -4.73 | - | 55.0 | +
CCOCCCNC1=C(Cl)C(=O)c2ccccc2C1=O | - | - | -5.28 | - | - | +
CC(C)c1nc(CNC(=O)C2CCC(=O)N(CCc3cccc(F)c3)C2)cs1 (stereo not drawn) | . | - | . | - | - | .
CCc1cc(OCCCCNCc2ccccc2)ccc1Cl | - | - | -6.94 | - | - | -
CCCCNc1ccc2c3c(cccc13)C(=O)N(CCCC)C2=O | - | - | -6.07 | - | - | +
CCC(C)c1ccc(NC(=O)COc2c(F)c(F)c(C(F)(F)F)c(F)c2F)cc1 (stereo not drawn) | - | - | - | - | - | .
C#CC(=O)N(c1cccc(OC)c1)C(C(=O)NC1CCCC1)c1cccs1 (stereo not drawn) | - | - | -5.3 | - | - | +
O=C(NC(=S)Nc1ccc2c(c1)OCCO2)c1ccccc1 | . | - | - | - | - | .
Cc1ccsc1/C=N/NC(=O)c1ccncc1 | - | - | - | - | - | .
COC(=O)C(NNc1ccccc1C)(NC(=O)c1ccc(F)cc1)C(F)(F)F (stereo not drawn) | - | 8.7 | - | - | - | .
Cc1cc(S(=O)(=O)Nc2cc(C)c(O)c(C)c2)c(C)s1 | - | - | -3.99 | - | - | -
CC1(C)C(=O)Nc2ccccc2N1C(=O)Cn1ncc(Cl)c(Cl)c1=O | - | - | -6.29 | - | - | +
O=C(CNS(=O)(=O)c1c(F)cc(F)cc1Br)OCC(=O)N1CCCC1=O | . | 13.4 | . | . | - | .
O=C(N/N=C/c1c[nH]c2ccccc12)c1sc2ccccc2c1Cl | - | - | - | - | - | .
CC(=O)Nc1ccc(CN(C)c2c(C)nc3ccc(C(=O)Nc4ccc(Cl)c(Cl)c4)cn23)cc1 | . | . | . | . | - | .
CCCNS(=O)(=O)c1ccc(OCC(=O)N2CCOCC2)cc1 | - | - | - | - | - | .
CCOc1ccc(C(=O)C(CCC(CN(C)C)C(=O)c2ccc(OCC)cc2)CN(C)C)cc1 (stereo not drawn) | - | 9.6 | -4.09 | - | - | -
Cc1ccc(NC(=O)/C(=C/c2cccc([N+](=O)[O-])c2)NC(=O)C2CCCCC2)cc1 | - | - | - | - | 72.0 | .
N#CC1(C#N)C(c2ccccc2)OC23CCCCC2C1(C#N)C(=N)O3 (stereo not drawn) | - | - | -4.19 | - | - | +
O=C1/C(=C\c2c(NCCOCCO)nc3ccccn3c2=O)SC(=S)N1Cc1ccco1 | . | - | . | - | - | .
Cc1cc(-c2c(C)[nH]n(-c3ccc(Cl)cc3)c2=O)n(-c2ccccc2)n1 | - | - | - | - | - | .
O=C(C#Cc1ccccc1)c1ccccc1 | . | - | . | . | - | .
O=C(CSCc1ccc(Br)cc1)Nc1ccccc1C(=O)N1CCOCC1 | . | - | . | - | - | .
SMILES | KCC2 mod | V-ATPase pHluor | Dynein cargo inh | pCIP destab | ABCB6 inh 2 | Dynein inh conf
O=C(Nc1nc(-c2cccs2)cs1)c1ccco1 | - | - | - | - | - | .
c1csc(CNCCCN2CCOCC2)c1 | - | - | - | - | - | .
CCOC(=S)SCC(=O)Nc1ncc(C)s1 | - | - | -4.14 | - | - | -
O=C(CSc1nc2ccccc2n1CCc1ccccc1)NC1CC1 | - | - | - | - | - | .
O=C(Cc1ccccc1)NC1CCCCC1 | . | . | . | . | - | .
O=C(Nc1nc2ccsc2c(=O)s1)c1ccc(F)cc1Cl | - | - | - | - | - | .
CN(C)c1ccc(/C=C2\N=C(c3ccc(Cl)c([N+](=O)[O-])c3)NC2=O)cc1 | - | - | - | - | - | +
Clc1ccc(-c2nnc3sc(-c4ccc(Br)o4)nn23)c(Cl)c1 | - | - | - | - | - | .
Cc1cc(O)c(-c2cc(C(=O)NCc3ccc4c(c3)OCO4)[nH]n2)cc1C | - | - | - | - | 59.0 | .
Cc1ccc(S(=O)(=O)N2CCN(C(=O)c3cccc(F)c3)CC2)cc1 | . | - | - | - | - | .
CCOc1ccc(NC(=S)NC(=O)c2cncc(Br)c2)cc1 | . | - | . | . | - | .
Cc1cnc(C(=O)OCC(=O)c2c[nH]c3ccccc23)cn1 | . | - | . | . | - | .
CNc1ccc(Br)cc(C(=O)/C=C/c2cc(OC)ccc2OC)c1=O | - | - | -4.1 | - | - | .
COc1ccc(Cl)cc1N1C(=O)c2cccnc2C1=O | . | 17.9 | . | - | - | .
COc1ccc(C2c3c(oc4ccc(Cl)cc4c3=O)C(=O)N2CCN2CCOCC2)cc1 (stereo not drawn) | - | - | - | - | - | .
Cc1ccc(C(=O)Nc2nnc(COCCO)s2)cc1 | . | . | . | . | - | .
COc1cccc(C(=O)N2N=C(c3ccccc3)CC2(O)C(F)(F)F)c1 (stereo not drawn) | - | - | - | - | - | .
O=C(Cn1ncc(Cl)c(Cl)c1=O)N1CCOCC1 | - | - | -4.2 | - | - | +
O=C(CCC(=O)N1CCCC1)N1CCCC1 | . | - | . | - | - | .
C=CCNC(=S)Nc1sc2c(c1C(=O)OCC)CC(C(C)C)OC2 (stereo not drawn) | 31.9 | - | - | - | - | .
N#Cc1nc(-c2cccc3ccccc23)oc1NCCN1CCOCC1 | - | - | - | - | - | .
Cc1nc2ccccc2c(=O)n1/N=C/c1ccc([N+](=O)[O-])o1 | - | . | -4.02 | - | . | +
CCCCN1C[C@H](Cc2ccccc2)[C@@H](CC(=O)NC)C1=O | . | - | . | . | - | .
S=c1[nH]nc(-c2cccs2)n1Cc1ccccc1 | - | - | - | - | - | .
CN(Cc1ccco1)C(=O)Cn1ncc2c([nH]c3ccccc32)c1=O | . | - | . | - | - | .
SMILES | KCC2 mod | V-ATPase pHluor | Dynein cargo inh | pCIP destab | ABCB6 inh 2 | Dynein inh conf
CS(=O)(=O)c1ccc(C(=O)OCc2nnc(-c3ccccc3)o2)cc1[N+](=O)[O-] | - | - | -6.56 | - | - | +
Cc1ccc(C(=O)N/C(=C\c2ccc(-c3ccc(Cl)cc3)o2)C(=O)NCCCN(C)C)cc1 | - | - | -4.3 | - | - | -
C/C(=N\NC(=S)NC1CCCCC1)c1ccc(Cl)c(Cl)c1 | - | - | - | - | - | .
CCOC(=O)N1CCN(C(=O)Cn2nc(C)n3nc(-c4ccc(CC)cc4)cc3c2=O)CC1 | . | - | . | - | - | .
Nc1cccc2c1C(=O)N(C(=O)/C=C/c1cccc(F)c1)C2=O | - | - | -4.3 | - | - | +
CCOc1nc(C#N)nc(N2CCCCC2)n1 | - | - | -3.53 | - | - | +
